Variants at the floor of the assay were thinned out.
B1: tRNA (parent)
chain: GUUCCGUUGGCGUAAUGGUAACGCGUCUCCCUCCUAAGGAGAAGACUGCGGGUUCGAGUCCCGUACGGAACG

Variants of: B1
Assay: yeast fitness relative to wild type (ratio to wild type); higher = fitter; tRNA-Arg(CCU), competitive growth, 37 C, YPD
Summary of the method: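 Start and end populations of a pooled competition were compared by 100-nucleotide paired-end sequencing of gene amplicons. The Saccharomyces cerevisiae strains carried tRNA-Arg(CCU) gene variants at the native genomic locus, synthesised with a 3% per-site mutation rate at 69 sites, and competed in YPD at 37°C for 24 hours in six parallel replicates. Darwinian fitness relative to wild type was based on the change in genotype frequencies. Genotypes required ≥ 100 starting reads, and estimates < 0.5 were set to 0.5.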
GUUCCGUUGGCGUAAUGGUAGCGCGUCUCCCUCCUAAGGAGAAGACUGCGGGUUCGAGUCGCGGACGGAACG [A21G C61G U64G] showed a yeast fitness of 0.586. Variant GUUCCGUUGGCGUAAUGGUAGCGCGUCUCACUGCUAAGGAGAAGACCGCGGGUUCGAGACCCGUAUGGAACG [A21G C30A C33G U47C U59A C66U] has a yeast fitness of no more than 0.5. For GUUCCGUUGGCGUAAUGGUAGCGCGUCUCGCUCCUAAGGAGAAGACUGCGGGUUCGAGUCCCGUACGGCACG [A21G C30G A69C], the yeast fitness was 0.544. Work on GUUCCGUUGGCGUAAUGGUAGCGCGUCUCCCUCAUAAGGAGAAGACUGCGGGUUAGAGUCCCGUACGGCACG [A21G C34A C55A A69C] yielded a yeast fitness of 0.565. GUUCCGUUGGCGUAAUGGUAGCGCGUCUCUCUCCUAAGGAGAAGACUGCGGGUUCGAGUCCCGUACGGAACG [A21G C30U] showed a yeast fitness of 0.97. GUUCCGUUGGCGUAAUGGUAGCGCGUCUCGCUCCUAAGGAGAAGACUGCGGGUUCGAGUCCCGUACGGAACG [A21G C30G] showed a yeast fitness of 0.784. Work on GUUCCGUUGGCGUAAUGGUAGCGCGUCUCCCUCGUAAGGAGAAGACUGCGGGUUCGAGUCUCGUACGGAACG [A21G C34G C61U] yielded a yeast fitness of 0.722. GUUCCGUUGGCGUAAUGGUAGCGCGUCUCCCUCCUAAGGAGAAGACUGCGGGUUCGAGUCCCGUAUGGUACG [A21G C66U A69U] gave a yeast fitness of 0.771. Work on GUUCCGUUGGCGUAAUGGUAGCGCGUCUCCCUACUAAGGAGAAGACUGCGAGUUCGUGUCCCGUUCGGAACG [A21G C33A G51A A57U A65U] yielded a yeast fitness of no more than 0.5. With GUUCCGUUGGCGUAAUGGUAGCGCGUCUCCCUCCUAAGGAGAAGACUGAGGGUUCGAGUCCCGUACGGAACG [A21G C49A] the yeast fitness was 0.736. For GUUCCGUUGGCGUAAUGGUAGCGCGUCUCCCUCCUAAGGAGAAGACUGGGGGUUCGAGUCCCGUACGGAACG [A21G C49G], the yeast fitness was 1.13. In the case of GUUCCGUUGGCGUAAUGGUAGCACGUCUCCCUCCUAAGGAGAAGCCUGCGGAUUCGAGUCCCGUACGGCACG [A21G G23A A45C G52A A69C], the yeast fitness is reported as 0.521. With GUUCCGUUGGCGUAAUGGUAGCGCGUCUUCCUCCUAAGGACAAGACUGCGGGUUUGAGUCCCGUACGCAACG [A21G C29U G41C C55U G68C] the yeast fitness was no more than 0.5. Variant GUUCCGUUGGCGUAAUGGUAGCACGUGUCCCUCCUAUGGAGAAAACUGUGGGUUCGAGUCCCGUACCGUACG [A21G G23A C27G A37U G44A C49U G67C A69U] has a yeast fitness of no more than 0.5. With GUUCCGUUGGCGUAAUGGUAGCGCGUCUCCGUCCUAAGGAGAAGACUGCGGGUUCGAGUCCCGUACGGAGCG [A21G C31G A70G] the yeast fitness was 0.787. Work on GUUCCGUUGGCGUAAUGGUAGCACGUGUCCCUCCUAAGGAGAAGACUGCGGGUUCGAGUCUCGUACGGCACG [A21G G23A C27G C61U A69C] yielded a yeast fitness of no more than 0.5. With GUUCCGUUGGCGUAAUGGUAGCGCGUCUCCCUGCUAAAGAGAAGACUGCGGGUUCGAGUCCCAUACGGAACG [A21G C33G G38A G63A] the yeast fitness was no more than 0.5. Work on GUUCCGUUGGCGUAAUGGUAGCGCGUCUCCUUCCCAAGGAGAAGACUGCGGGUUCGAGUCUCGUAUGGAACG [A21G C31U U35C C61U C66U] yielded a yeast fitness of no more than 0.5. With GUUCCGUUGGCGUAAUGGUAGCGCGUCUCCCUCCUAAGGAGAAGACUGCGGGUUCGAGUGCCGUACGGAACG [A21G C60G] the yeast fitness was 0.667. GUUCCGUUGGCGUAAUGGUAGCGCGUCUCCCUUCUAAGGAGAAGACUGCGGGUUCGAGACCCGUACGGAACG [A21G C33U U59A] gave a yeast fitness of no more than 0.5. Work on GUUCCGUUGGCGUAAUGGUAGCACGUGUCCCUCCUAUGGAGAAAACUGUGGGUUCGAGUCCCGUACGGAACG [A21G G23A C27G A37U G44A C49U] yielded a yeast fitness of 0.564. In the case of GUUCCGUUGGCGUAAUGGUAGCGCGUCUCCCUCCUAAGGAGAAGAUUGCGGCUUCGAGUCCCGUACGGAACG [A21G C46U G52C], the yeast fitness is reported as 0.794. For GUUCCGUUGGCGUAAUGGUAGCGCGUCUCCGUCCUAAGGAGAAGGCUGCGGGUUCGAGUCCCGUACGGAACG [A21G C31G A45G], the yeast fitness was 0.938. For GUUCCGUUGGCGUAAUGGUAGCGCGUCUCCCUCUUAAGGAGAAGACUGCGGGUUGGAGUCCCGUACGGAACG [A21G C34U C55G], the yeast fitness was no more than 0.5. With GUUCCGUUGGCGUAAUGGUAGCGCGUCUCGCUCCUAAGGAGAAGACUGCGCGUUCGAGUCCCGUACGGAACG [A21G C30G G51C] the yeast fitness was no more than 0.5. GUUCCGUUGGCGUAAUGGUAGCGCGUCUCCUUCCCAAGGGGAAGACUGCGGGUUCGAGUCCCGUUCGGAACG [A21G C31U U35C A40G A65U] gave a yeast fitness of no more than 0.5. Variant GUUCCGUUGGCGUAAUGGUAGCGCGUCUCCCUCCUAAGGAGAAGACUGCGGGUUCGAGUCCCGUAAGGAACG [A21G C66A] has a yeast fitness of 0.701. GUUCCGUUGGCGUAAUGGUAGCGCGUCUCCCUCCUAAGGAGAAGACUGUGGGUUCGAGUCCCCUACGGAACG [A21G C49U G63C] showed a yeast fitness of no more than 0.5. For GUUCCGUUGGCGUAAUGGUAGCGCGUCUCCGUCCUAAGGAGAAGACUGCGGGUUCGAGUCCCAUACGGAACG [A21G C31G G63A], the yeast fitness was 0.774. For GUUCCGUUGGCGUAAUGGUAGCACGUCUCCCUCCUAAGGAGAAGACUGCGGGUUCGAGUCCCGUACGGAACG [A21G G23A], the yeast fitness was 0.787. For GUUCCGUUGGCGUAAUGGUAGCGCGUCUUCCUCCUAAGGACAAGACUGCGGGUUCGAGUCCCGUACGGUACG [A21G C29U G41C A69U], the yeast fitness was 0.63. In the case of GUUCCGUUGGCGUAAUGGUAGCACGUCUCCCUCCUAAGGAGAAGACUGCGGGUUCGUGUCGCGUACGGAACG [A21G G23A A57U C61G], the yeast fitness is reported as 0.623. In the case of GUUCCGUUGGCGUAAUGGUAGCGCGUCUCGCUCCUAAGGAGAAGACUGCGGGUUUGAGUCCCGUACGGAACG [A21G C30G C55U], the yeast fitness is reported as 0.682. For GUUCCGUUGGCGUAAUGGUAGCGCGUCUCACUGCUAAGGAGAAGACUGCGGGUUCGAGACCCGUAUGGAACG [A21G C30A C33G U59A C66U], the yeast fitness was 0.535. GUUCCGUUGGCGUAAUGGUAGCGCGUCUCCCUACUAAGGACAAGACUGCGGGUUCGAGUCCCGUACGGAACG [A21G C33A G41C] showed a yeast fitness of no more than 0.5. GUUCCGUUGGCGUAAUGGUAGCGCGUCUCCCUCCUAAGGAGAAGACUGUGGGUUCGAGUCCCGUACGGAGCG [A21G C49U A70G] showed a yeast fitness of 0.817. Work on GUUCCGUUGGCGUAAUGGUAGCGCGUCUCCCUCCUAAGGAGAAGACUGUGGGUUCGAGUCCAGUACGGAACG [A21G C49U C62A] yielded a yeast fitness of 0.602. With GUUCCGUUGGCGUAAUGGUAGCGCGUCUCCCUCCUAAGGAGAAGACUGUGGGUUCGAGUCCGGUACGGAACG [A21G C49U C62G] the yeast fitness was 0.566.

From the RNAGym collection of RNA variant scans (doi:10.1126/science.aae0568)
